Consider 8 molecules from ChEMBL document CHEMBL4396874, “Consideration of Binding Kinetics in the Design of Stapled Peptide Mimics of the Disordered Proteins Eukaryotic Translation Initiation Factor 4E-Binding Protein 1 and Eukaryotic Translation Initiation Factor 4G” (J Med Chem, 2019).

Data set [1] deals with T1, Eukaryotic translation initiation factor 4E (Homo sapiens, UniProt P06730). The data set is described as follows: Binding affinity to N-terminal 10His-tagged m7GDP-bound recombinant human eIF4E expressed in Escherichia coli BL21 (DE3) cells assessed as binding constant at 25 degreeC in presence of 1000 mM of NaCl by surface plasmon resonance analysis. The method, boiled down: (§1)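 Peptides injected at 50 μL/min, 10 concentrations (188 nM to 4.0 μM) in duplicate, random order. Chip stripped with EDTA and reloaded between cycles.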
T1 sequence (P06730 whole entry): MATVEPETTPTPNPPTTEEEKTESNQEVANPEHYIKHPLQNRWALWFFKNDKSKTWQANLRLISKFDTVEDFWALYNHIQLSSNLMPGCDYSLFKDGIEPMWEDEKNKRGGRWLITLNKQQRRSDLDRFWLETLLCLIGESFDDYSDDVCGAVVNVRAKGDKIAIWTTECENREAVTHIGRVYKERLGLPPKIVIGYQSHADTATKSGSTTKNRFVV

Data set [2] addresses T1, Eukaryotic translation initiation factor 4E.
The target is the same in data set [3]. The data set is described as follows: Binding affinity to N-terminal 10His-tagged m7GDP-bound recombinant human eIF4E expressed in Escherichia coli BL21 (DE3) cells assessed as dissociation constant at 25 degreeC in presence 225 to 1000 mM of NaCl by surface plasmon resonance analysis.
Data set [4] has the same target. In words: Binding affinity to N-terminal 10His-tagged m7GDP-bound recombinant human eIF4E expressed in Escherichia coli BL21 (DE3) cells assessed as dissociation constant at 10 to 25 degreeC by surface plasmon resonance analysis relative to control. The method, boiled down:
as §1

The target of data set [5] is Eukaryotic translation initiation factor 4E/Eukaryotic translation initiation factor 4E-binding protein 1 (Homo sapiens, UniProt P06730). The data set is described as follows: Inhibition of Halo-tagged biotinylated human eIF4E expressed in Escherichia coli/Halo-tagged methyltetrazine-labelled human 4E-BP1 expressed in Escherichia coli protein-protein interaction incubated for 1 hr by catalytic enzyme-linked click chemistry assay.
Eukaryotic translation initiation factor 4E/Eukaryotic translation initiation factor 4E-binding protein 1, sequence (P06730 whole entry): as above
Eukaryotic translation initiation factor 4E/Eukaryotic translation initiation factor 4E-binding protein 1, sequence (Q13541 whole entry, further chain): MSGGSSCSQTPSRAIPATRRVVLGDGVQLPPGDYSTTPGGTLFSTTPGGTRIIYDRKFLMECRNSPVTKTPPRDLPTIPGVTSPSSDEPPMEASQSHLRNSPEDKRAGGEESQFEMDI

In data set [6] the test system is MDA-MB-231. The data set is described as follows: Anti-proliferative activity against human MDA-MB-231 cells at 5 to 20 uM after 6 days by CellTiter-Glo assay. The data set is classed as functional, cell-based. The method, boiled down:
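MDA-MB-231 cells (RPMI-1640, 10% FBS, 2 mM glutamine) plated at 2000 cells/well; peptides added at varying concentrations in triplicate for 6 days. Medium then replaced with OptiMEM, cells lysed with CellTiter-Glo reagent, luminescence read within 1 h. Data normalized; triplicate biological replicates.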

Data set [7] deals with T1, Eukaryotic translation initiation factor 4E. The data set is described as follows: Binding affinity to N-terminal 10His-tagged m7GDP-bound recombinant human eIF4E expressed in Escherichia coli BL21 (DE3) cells assessed as association rate constant at 25 degreeC by surface plasmon resonance analysis.
The target is the same in data set [8]. In words: Binding affinity to N-terminal 10His-tagged m7GDP-bound recombinant human eIF4E expressed in Escherichia coli BL21 (DE3) cells assessed as dissociation rate constant at 25 degreeC by surface plasmon resonance analysis.
The target is the same in data set [9]. The data set is described as follows: Binding affinity to N-terminal 10His-tagged m7GDP-bound recombinant human eIF4E expressed in Escherichia coli BL21 (DE3) cells assessed as association constant at 12.5 to 200 nM at 10 to 25 degreeC by surface plasmon resonance analysis.
The target is the same in data set [10]. The data set is described as follows: Binding affinity to N-terminal 10His-tagged m7GDP-bound recombinant human eIF4E expressed in Escherichia coli BL21 (DE3) cells assessed as binding constant at 25 degreeC by surface plasmon resonance analysis. The method, boiled down: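 m7GDP-bound His10-eIF4E captured to ~600 RU on a Ni-activated HisCap chip. EDTA regeneration between cycles. Kd from global 1:1 fit; triplicate experiments.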

The target is the same in data set [11]. The data set is described as follows: Binding affinity to N-terminal 10His-tagged m7GDP-bound recombinant human eIF4E expressed in Escherichia coli BL21 (DE3) cells assessed as binding constant at 10 to 25 degreeC by surface plasmon resonance analysis.
The target in data set [12] is Eukaryotic translation initiation factor 4E/Eukaryotic translation initiation factor 4E-binding protein 1 (Homo sapiens) (UniProt P06730+Q13541). The data set is described as follows: Inhibition of eIF4E/4E-BP1 interaction in human MDA-MB-231 cells incubated for 6 hr by m7GDP pull down assay. The data set is classed as cell-based.
Eukaryotic translation initiation factor 4E/Eukaryotic translation initiation factor 4E-binding protein 1 (Homo sapiens), sequence (P06730 2-217 limits assumed): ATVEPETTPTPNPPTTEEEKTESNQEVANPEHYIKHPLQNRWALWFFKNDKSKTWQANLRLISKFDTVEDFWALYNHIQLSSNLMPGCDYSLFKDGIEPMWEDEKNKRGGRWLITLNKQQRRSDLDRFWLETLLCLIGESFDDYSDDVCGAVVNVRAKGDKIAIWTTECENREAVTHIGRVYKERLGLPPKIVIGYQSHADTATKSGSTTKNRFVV
Eukaryotic translation initiation factor 4E/Eukaryotic translation initiation factor 4E-binding protein 1 (Homo sapiens), sequence (Q13541 2-118 partner limits assumed): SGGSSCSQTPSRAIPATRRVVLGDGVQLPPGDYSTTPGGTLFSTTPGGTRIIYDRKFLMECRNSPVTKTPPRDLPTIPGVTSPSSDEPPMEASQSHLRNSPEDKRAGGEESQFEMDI
The subject of data set [13] is MDA-MB-231. The data set is described as follows: Effect on total eIF4G level in human MDA-MB-231 cells at 5 uM after 6 hrs by Western blot analysis. The data set is classed as ADME, cell-based. As to conditions: mda-mb-231, 6 h. The method, boiled down:
(§2)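 MDA-MB-231 cells in 10% FBS treated 6 h with water-dissolved peptides, lysed in RIPA with protease/phosphatase inhibitors, sonicated on ice, protein normalized by BCA, then western blotted (4–12% bis-Tris gel, PVDF, 5% milk block, primary overnight at 4 °C). Triplicate biological replicates.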

The target in data set [14] is EIF4E/EIF4G1 (Homo sapiens) (UniProt P06730+Q04637). In words: Inhibition of eIF4E/eIF4G interaction in human MDA-MB-231 cells incubated for 6 hr by m7GDP pull down assay. The class given is cell-based.
For data set [15], the system named is MDA-MB-231. The data set is described as follows: Effect on total eIF4E level in human MDA-MB-231 cells at 5 uM after 6 hrs by Western blot analysis. The data set is classed as ADME, cell-based. The conditions noted are these: mda-mb-231, 6 h. The method, boiled down: as §2
In data set [16] the test system is MDA-MB-231. The data set is described as follows: Effect on total 4E-BP1 level in human MDA-MB-231 cells at 5 uM after 6 hrs by Western blot analysis. The class given is ADME, cell-based. As to conditions: mda-mb-231, 6 h. The method, boiled down: as §2
Data set [17] relates to MDA-MB-231. In words: Induction of cell lysis in human MDA-MB-231 cells assessed as LDH leakage at 15 uM after 24 hrs by LDH cytotoxicity assay. As to conditions: mda-mb-231, 24 h.

Activity calls are given as the source filed them. The rule behind the calls is not given here. Bridge positions count the residues as written; N and C are the ends. Square brackets hold non-standard residues; d marks the D form. Peptide text beside a SMILES is read from it. S5 = C=CCCC[C@](C)(N)C(=O)O

Take `CC[C@H](C)[C@H](NC(=O)[C@@H](NC(=O)[C@@H](N)CCCNC(=N)N)[C@@H](C)CC)C(=O)N[C@@H](Cc1ccc(O)cc1)C(=O)N[C@@H](CC(=O)O)C(=O)N[C@@H](CCCNC(=N)N)C(=O)N[C@@H](CCCCN)C(=O)N[C@@H](Cc1ccccc1)C(=O)N[C@@H](CC(C)C)C(=O)N[C@@H](CCSC)C(=O)N[C@@H](CCC(=O)O)C(=O)N[C@@H](CS)C(=O)N[C@@H](CCCNC(=N)N)C(=O)N[C@@H](CC(N)=O)C(N)=O`: the K result in data set [1] was “Active”. Also, in data set [2], the Ka result was “inactive”. In addition, in data set [3], the Kd entry is reported as “Not Active”. The fold change (FC) in [4] is 3.9 to 5.5.

`CC(=O)N[C@@H](CCCCN)C(=O)N[C@@H](CCCCN)C(=O)N[C@@H](CCCNC(=N)N)C(=O)N[C@@H](Cc1ccc(O)cc1)C(=O)N[C@@H](CC(=O)O)C(=O)N[C@@H](CCCNC(=N)N)C(=O)N[C@@H](CCC(=O)O)C(=O)N[C@@H](Cc1ccccc1)C(=O)N[C@@H](CC(C)C)C(=O)N[C@@H](CC(C)C)C(=O)NCC(=O)N[C@@H](Cc1ccccc1)C(=O)N[C@@H](CCC(N)=O)C(=O)N[C@@H](Cc1ccccc1)C(N)=O` gave an IC50 in [5] of 137 to 195 nM.

With `CC[C@H](C)[C@H](NC(=O)[C@H](CCCNC(=N)N)NC(=O)[C@@H](NC(=O)CNC(C)=O)[C@@H](C)O)C(=O)N[C@H](C(=O)N[C@@H](Cc1ccc(O)cc1)C(=O)N[C@@H](CC(=O)O)C(=O)N[C@@H](CCCNC(=N)N)C(=O)N[C@@]1(C)CCC/C=C\CCC[C@@](C)(C(=O)N[C@@H](CS)C(=O)N[C@@H](CCCNC(=N)N)C(=O)N[C@@H](CC(N)=O)C(N)=O)NC(=O)[C@H](C)NC(=O)[C@H](C)NC(=O)[C@H](Cc2ccccc2)NC1=O)[C@@H](C)CC`, in the data set on MDA-MB-231 [6], the outcome was inactive.

H-KKRYDRKFLMECRN-NH2: the kon in data set [7] was found to be 2 ×10⁶ /M/s. Also, in data set [4], the fold change (FC) was in the range of 3.9 to 5.5.

As to Ac-KKRYSREQLLGL-NH2, the koff in data set [8] is on record as 123 ×10⁻³ /s. For the same molecule, the K is 14 to 62 nM in data set [1] and 62 nM in data set [10]. The molecule further gave an IC50 in data set [5] of 384 to 633 nM. The kon in data set [7] is 2 ×10⁶ /M/s. In addition, the Ka entry in data set [9] was “inactive”. Also, in data set [4], the fold change (FC) lay within 3.9 to 5.5. The K entry in [11] is “Active”.

With `CC(=O)N[C@@H](CCCCN)C(=O)N[C@@H](CCCCN)C(=O)N[C@@H](CCCNC(=N)N)C(=O)N[C@@H](Cc1ccc(O)cc1)C(=O)N[C@@H](CO)C(=O)N[C@@H](CCCNC(=N)N)C(=O)N[C@@]1(C)CCC/C=C\CCC[C@@](C)(C(=O)N[C@@H](CC(C)C)C(N)=O)NC(=O)[C@H](CC(C)C)NC(=O)[C@H](CC(C)C)NC(=O)[C@H](CCC(N)=O)NC1=O`, in the data set on MDA-MB-231 [6], the outcome was Active. Besides, the inhibition result in data set [12] and in [14] was “Dose-dependent effect” in each case. Moreover, the Activity entry in the data set on MDA-MB-231 [13], in the data set with MDA-MB-231 [15], in the data set on MDA-MB-231 [16] and in the data set with MDA-MB-231 [17] was “Non-Toxic” each time. In addition, the IC50 in data set [5] is 16.6 to 31 nM.

On to `CC[C@H](C)[C@H](NC(=O)[C@H](CCCNC(=N)N)NC(=O)[C@@H](NC(=O)CNC(C)=O)[C@@H](C)O)C(=O)N[C@H](C(=O)N[C@@H](Cc1ccc(O)cc1)C(=O)N[C@@H](CC(=O)O)C(=O)N[C@@H](CCCNC(=N)N)C(=O)N[C@@]1(C)CCC/C=C\CCC[C@@](C)(C(=O)N[C@@H](CS)C(=O)N[C@@H](CCCNC(=N)N)C(=O)N[C@@H](CC(N)=O)C(N)=O)NC(=O)[C@H](CCSC)NC(=O)[C@H](CC(C)C)NC(=O)[C@H](Cc2ccccc2)NC1=O)[C@@H](C)CC`, for which the result with MDA-MB-231 [6] was Active. Further, the Activity result in the data set on MDA-MB-231 [13], in the data set on MDA-MB-231 [15] and in the data set with MDA-MB-231 [16] was “Non-Toxic” in each case. This molecule came in with an IC50 in data set [5] of 3.1 to 6.7 nM.

With `CC(=O)N[C@@H](CCCCN)C(=O)N[C@@H](CCCCN)C(=O)N[C@@H](CCCNC(=N)N)C(=O)N[C@@H](Cc1ccc(O)cc1)C(=O)N[C@@H](CC(=O)O)C(=O)N[C@@H](CCCNC(=N)N)C(=O)N[C@@]1(C)CCC/C=C\CCC[C@@](C)(C(=O)N[C@@H](Cc2ccccc2)C(=O)N[C@@H](CCC(N)=O)C(=O)N[C@@H](Cc2ccccc2)C(N)=O)NC(=O)[C@H](CC(C)C)NC(=O)[C@H](CC(C)C)NC(=O)[C@H](Cc2ccccc2)NC1=O` (Ac-KKRYDR[S5]FLL[S5]FQF-NH2; staple (Z) 7-11), in data set [5], the IC50 lay in the range of 4500 to 7300 nM.
